Data: ChEMBL document CHEMBL1140053, “Discovery of antimycobacterial spiro-piperidin-4-ones: an atom economic, stereoselective synthesis, and biological intervention” (J Med Chem, 2008)
≈ marks a conversion by molar mass, not a printed value.

What was measured:
[1] = tested on: Mycobacterium tuberculosis; test: Antimycobacterial activity against Mycobacterium tuberculosis H37Rv by agar dilution method; format: functional
[2] = tested on: Mycolicibacterium smegmatis; test: Antimycobacterial activity against Mycobacterium smegmatis MC2 by agar dilution method; format: functional
[3] = tested on: Vero; test: Cytotoxicity against african green monkey Vero cells after 72 hrs by MTT assay; format: cell-based; settings: Chlorocebus sabaeus
[4] = tested on: Mycobacterium tuberculosis; test: Antimycobacterial activity against Mycobacterium tuberculosis H37Rv ATCC 35801 infected in CD1 mouse assessed as bacterial load in lungs at 25 mg/kg, ip after 10 days; format: functional; settings: route intraperitoneal
Method in brief: (§1)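 Six-week-old female CD-1 mice, six per group, infected via caudal vein with approximately 10⁷ viable organisms. Intraperitoneal dosing at 25 mg/kg began 10 days post-inoculation and continued for 10 days. At 35 days post-infection, spleens and right lungs were homogenized and plated in serial 10-fold dilutions on 7H10 agar, incubated at 37 °C, 4 weeks. CFU compared with vehicle-treated controls.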

[5] = Selectivity index, ratio of IC50 for african green monkey Vero cells to MIC for mycobacterium; format: functional
Method in brief: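 Selectivity index taken as IC50/MIC. IC50 comes from Vero cells exposed to serial dilutions up to 62.5 µg/mL for 72 h, with viability read by MTT conversion to formazan. MIC comes from agar dilution in Middlebrook 7H11 with OADC at pH 7.40, run in duplicate, and is the lowest concentration giving complete growth inhibition.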

[6] = tested on: Mycobacterium tuberculosis; test: Antimycobacterial activity against Mycobacterium tuberculosis H37Rv ATCC 35801 infected in CD1 mouse assessed as bacterial load in spleen at 25 mg/kg, ip after 10 days; format: functional; settings: route intraperitoneal; method in brief: as §1

Compound	MIC [1] [µg/mL]	MIC [2] [µg/mL]	IC50 [3] [µM]	log10cfu [4]	Selectivity Index [5]	log10cfu [6]
CN1C/C(=C\c2ccc(F)cc2)C(=O)[C@]2(C1)[C@@H](c1ccc(F)cc1)CN(C)[C@@]21C(=O)Nc2ccccc21	6.27 (≈ 12.6 µM)	50.1 (≈ 100 µM)				
CN1C/C(=C\c2ccc(Cl)cc2Cl)C(=O)[C@]2(C1)[C@@H](c1ccc(Cl)cc1Cl)[C@@H]1CCCN1[C@@]21C(=O)Nc2ccccc21 (racemic)	19.9 (≈ 31.8 µM)	79.7 (≈ 127 µM)				
COc1ccccc1/C=C1\CN(C)C[C@@]2(C1=O)[C@@H](c1ccccc1OC)[C@@H]1CCCN1[C@@]21C(=O)Nc2ccccc21 (racemic)	0.71 (≈ 1.29 µM)	2.84 (≈ 5.17 µM)	114			
CN1C/C(=C\c2cccs2)C(=O)[C@]2(C1)[C@@H](c1cccs1)CN(C)[C@@]21C(=O)Nc2ccccc21 (racemic)	1.64 (≈ 3.45 µM)	6.59 (≈ 13.9 µM)	132			
CN1C/C(=C\c2ccco2)C(=O)[C@]2(C1)[C@@H](c1ccco1)[C@@H]1CCCN1[C@@]21C(=O)Nc2ccccc21 (racemic)	53.3 (≈ 114 µM)	107 (≈ 227 µM)				
CN1C/C(=C\c2cccs2)C(=O)[C@]2(C1)[C@@H](c1cccs1)[C@@H]1CCCN1[C@@]21C(=O)Nc2ccccc21 (racemic)	0.38 (≈ 0.757 µM)	3.11 (≈ 6.2 µM)	125			
CN1C/C(=C\c2ccccc2Cl)C(=O)[C@]2(C1)[C@@H](c1ccccc1Cl)CN(C)[C@@]21C(=O)Nc2ccccc21 (racemic)	0.17 (≈ 0.319 µM)	1.47 (≈ 2.76 µM)	117			
CN1C/C(=C\c2ccc(F)cc2)C(=O)[C@]2(C1)[C@@H](c1ccc(F)cc1)[C@H](c1ccccc1)N[C@@]21C(=O)Nc2ccccc21 (racemic)	0.07 (≈ 0.125 µM)	0.69 (≈ 1.23 µM)	111	6.01	1634	5.2
CN1C/C(=C\c2cccc(F)c2)C(=O)[C@]2(C1)[C@@H](c1cccc(F)c1)CN(C)[C@@]21C(=O)Nc2ccccc21 (racemic)	1.56 (≈ 3.12 µM)	6.27 (≈ 12.6 µM)	125			
CN1C/C(=C\c2ccc(Cl)cc2)C(=O)[C@]2(C1)[C@@H](c1ccc(Cl)cc1)[C@@H]1CCCN1[C@@]21C(=O)Nc2ccccc21 (racemic)	22.7 (≈ 40.7 µM)	90.9 (≈ 163 µM)				
CN1C/C(=C\c2ccccc2Cl)C(=O)[C@]2(C1)[C@@H](c1ccccc1Cl)[C@@H]1CCCN1[C@@]21C(=O)Nc2ccccc21 (racemic)	0.35 (≈ 0.627 µM)	5.69 (≈ 10.2 µM)	114			
CN1C/C(=C\c2ccc(Cl)cc2Cl)C(=O)[C@]2(C1)[C@@H](c1ccc(Cl)cc1Cl)CN(C)[C@@]21C(=O)Nc2ccccc21 (racemic)	1.29 (≈ 2.15 µM)	5.21 (≈ 8.66 µM)	104			
CN1C/C(=C\c2ccccc2)C(=O)[C@]2(C1)[C@@H](c1ccccc1)[C@H](c1ccccc1)N[C@@]21C(=O)Nc2ccccc21 (racemic)	0.74 (≈ 1.41 µM)	2.97 (≈ 5.65 µM)	119			
CN1C/C(=C\c2ccco2)C(=O)[C@]2(C1)[C@@H](c1ccco1)[C@H](c1ccccc1)N[C@@]21C(=O)Nc2ccccc21 (racemic)	24.8 (≈ 49 µM)	49.5 (≈ 97.9 µM)				
CN1C/C(=C\c2cccc(F)c2)C(=O)[C@]2(C1)[C@@H](c1cccc(F)c1)[C@H](c1ccccc1)N[C@@]21C(=O)Nc2ccccc21 (racemic)	2.78 (≈ 4.95 µM)	5.58 (≈ 9.94 µM)	111			
Cc1ccc(/C=C2\CN(C)C[C@@]3(C2=O)[C@@H](c2ccc(C)cc2)[C@H](c2ccccc2)N[C@@]32C(=O)Nc3ccccc32)cc1 (racemic)	0.71 (≈ 1.28 µM)	2.82 (≈ 5.09 µM)	113			
COc1ccc(/C=C2\CN(C)C[C@@]3(C2=O)[C@@H](c2ccc(OC)cc2)[C@H](c2ccccc2)N[C@@]32C(=O)Nc3ccccc32)cc1 (racemic)	0.67 (≈ 1.14 µM)	1.33 (≈ 2.27 µM)	107			
CN1C/C(=C\c2ccc(Cl)cc2Cl)C(=O)[C@]2(C1)[C@@H](c1ccc(Cl)cc1Cl)[C@H](c1ccccc1)N[C@@]21C(=O)Nc2ccccc21 (racemic)	2.35 (≈ 3.54 µM)	9.43 (≈ 14.2 µM)	94.3			
CN1C/C(=C\c2ccc(Cl)cc2)C(=O)[C@]2(C1)[C@@H](c1ccc(Cl)cc1)[C@H](c1ccccc1)N[C@@]21C(=O)Nc2ccccc21 (racemic)	5.27 (≈ 8.86 µM)	42.1 (≈ 70.8 µM)				
COc1ccc(/C=C2\CN(C)C[C@@]3(C2=O)[C@@H](c2ccc(OC)cc2)[C@@H]2CCCN2[C@@]32C(=O)Nc3ccccc32)cc1 (racemic)	5.7 (≈ 10.4 µM)	45.5 (≈ 82.8 µM)				
COc1ccccc1/C=C1\CN(C)C[C@@]2(C1=O)[C@@H](c1ccccc1OC)[C@H](c1ccccc1)N[C@@]21C(=O)Nc2ccccc21 (racemic)	1.33 (≈ 2.27 µM)	1.33 (≈ 2.27 µM)	107			

Compound	MIC [1] [µg/mL]	MIC [2] [µg/mL]	IC50 [3] [µM]	log10cfu [4]	Selectivity Index [5]	log10cfu [6]
CN1C/C(=C\c2ccccc2Cl)C(=O)[C@]2(C1)[C@@H](c1ccccc1Cl)[C@H](c1ccccc1)N[C@@]21C(=O)Nc2ccccc21 (racemic)	2.63 (≈ 4.42 µM)	10.5 (≈ 17.7 µM)	105			
CN1C/C(=C\c2cccc3ccccc23)C(=O)[C@]2(C1)[C@@H](c1cccc3ccccc13)[C@@H]1CCCN1[C@@]21C(=O)Nc2ccccc21 (racemic)	2.65 (≈ 4.49 µM)	10.6 (≈ 18 µM)	106			
CN1C/C(=C\c2cccc3ccccc23)C(=O)[C@]2(C1)[C@@H](c1cccc3ccccc13)CN(C)[C@@]21C(=O)Nc2ccccc21 (racemic)	11.1 (≈ 19.7 µM)	22.2 (≈ 39.4 µM)				
Cc1ccccc1/C=C1\CN(C)C[C@@]2(C1=O)[C@@H](c1ccccc1C)[C@H](c1ccccc1)N[C@@]21C(=O)Nc2ccccc21 (racemic)	2.82 (≈ 5.09 µM)	11.3 (≈ 20.4 µM)	113			
CN1C/C(=C\c2cccc3ccccc23)C(=O)[C@]2(C1)[C@@H](c1cccc3ccccc13)[C@H](c1ccccc1)N[C@@]21C(=O)Nc2ccccc21 (racemic)	5.01 (≈ 8.01 µM)	20 (≈ 32 µM)				
CN1C/C(=C\c2cccs2)C(=O)[C@]2(C1)[C@@H](c1cccs1)[C@H](c1ccccc1)N[C@@]21C(=O)Nc2ccccc21 (racemic)	11.6 (≈ 21.6 µM)	11.6 (≈ 21.6 µM)				
CN1C/C(=C\c2cccc(F)c2)C(=O)[C@]2(C1)[C@@H](c1cccc(F)c1)[C@@H]1CCCN1[C@@]21C(=O)Nc2ccccc21 (racemic)	5.96 (≈ 11.3 µM)	23.8 (≈ 45.3 µM)				
Cc1ccc(/C=C2\CN(C)C[C@@]3(C2=O)[C@@H](c2ccc(C)cc2)CN(C)[C@@]32C(=O)Nc3ccccc32)cc1 (racemic)	6.37 (≈ 13 µM)	50.9 (≈ 104 µM)				
CN1C/C(=C\c2ccccc2)C(=O)[C@]2(C1)[C@@H](c1ccccc1)[C@@H]1CCCN1[C@@]21C(=O)Nc2ccccc21 (racemic)	25.6 (≈ 52.2 µM)	102 (≈ 209 µM)				
COc1ccc(/C=C2\CN(C)C[C@@]3(C2=O)[C@@H](c2ccc(OC)cc2)CN(C)[C@@]32C(=O)Nc3ccccc32)cc1 (racemic)	0.75 (≈ 1.43 µM)	2.98 (≈ 5.69 µM)	120			
Cc1ccc(/C=C2\CN(C)C[C@@]3(C2=O)[C@@H](c2ccc(C)cc2)[C@@H]2CCCN2[C@@]32C(=O)Nc3ccccc32)cc1 (racemic)	12.1 (≈ 23.4 µM)	24.2 (≈ 46.7 µM)				
Cc1ccccc1/C=C1\CN(C)C[C@@]2(C1=O)[C@@H](c1ccccc1C)[C@@H]1CCCN1[C@@]21C(=O)Nc2ccccc21 (racemic)	12.1 (≈ 23.4 µM)	24.2 (≈ 46.7 µM)				
COc1ccccc1/C=C1\CN(C)C[C@@]2(C1=O)[C@@H](c1ccccc1OC)CN(C)[C@@]21C(=O)Nc2ccccc21 (racemic)	0.36 (≈ 0.688 µM)	2.98 (≈ 5.69 µM)	120			
CN1C/C(=C\c2ccc(F)cc2)C(=O)[C@]2(C1)[C@@H](c1ccc(F)cc1)[C@@H]1CCCN1[C@@]21C(=O)Nc2ccccc21 (racemic)	2.97 (≈ 5.65 µM)	23.8 (≈ 45.3 µM)	119			
CN1C/C(=C\c2ccc(Cl)cc2)C(=O)[C@]2(C1)[C@@H](c1ccc(Cl)cc1)CN(C)[C@@]21C(=O)Nc2ccccc21 (racemic)	2.93 (≈ 5.5 µM)	5.88 (≈ 11 µM)	117			
CN1C/C(=C\c2ccccc2)C(=O)[C@]2(C1)[C@@H](c1ccccc1)CN(C)[C@@]21C(=O)Nc2ccccc21 (racemic)	13.5 (≈ 29.1 µM)	54 (≈ 116 µM)				
CN1C/C(=C\c2ccco2)C(=O)[C@]2(C1)[C@@H](c1ccco1)CN(C)[C@@]21C(=O)Nc2ccccc21 (racemic)	1.76 (≈ 3.97 µM)	0.88 (≈ 1.98 µM)	141			
Cc1ccccc1/C=C1\CN(C)C[C@@]2(C1=O)[C@@H](c1ccccc1C)CN(C)[C@@]21C(=O)Nc2ccccc21 (racemic)	0.39 (≈ 0.793 µM)	1.59 (≈ 3.23 µM)	127			
O=C(O)c1cn(C2CC2)c2cc(N3CCNCC3)c(F)cc2c1=O [CIPROFLOXACIN]		2.35 (≈ 7.09 µM)				
NNC(=O)c1ccncc1 [ISONIAZID]	0.36 (≈ 2.63 µM)	45.6 (≈ 332 µM)		5.61		4.92
